Test results as given in the EternaBench riboswitch data.

Tested on: MS2 coat protein
Experiment: apparent Kd, MS2 coat protein; higher = weaker binding; RNA-MaP array; FMN 200 µM where present
Method in brief: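 Two titrations, one without ligand and one with constant ligand, were run with SNAP-549-labelled MS2 coat protein from 0.7 or 1.5 nM, doubling to 3 µM. The targets were designs transcribed by stalled E. coli RNA polymerase on Illumina sequencing-chip clusters, in 100 mM Tris-HCl pH 7.5, 80 mM KCl, 4 mM MgCl2, BSA, DTT, yeast tRNA and Tween-20. The apparent Kd is the median of filtered per-cluster binding-curve fits, with green signal normalised to red-channel RNA signal and control-cluster median Fmax.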

[1] = designed as: ON switch for flavin mononucleotide, no ligand
[2] = ligand present: flavin mononucleotide, designed as: ON switch for flavin mononucleotide
[3] = designed as: OFF switch for flavin mononucleotide, no ligand
[4] = ligand present: flavin mononucleotide, designed as: OFF switch for flavin mononucleotide

Row | Sequence | apparent Kd [1] [nM] | apparent Kd [2] [nM] | apparent Kd [3] [nM] | apparent Kd [4] [nM]
1 | GUACAUGAGCAGAAGGGCAUUUAAUUACAUUUUUAUGUUUAUCAGAUAUGCAGGAUAUGUUAAACAUGAGGAUCACCCAUGUAC | 196 | 42.6 | – | –
2 | CUUUUGUGAGGAUAUCAGUAGUAAAUUAAUAAAAUUACUACUGAGAAGGCACAUGAGGAUCACCCAUGUUCCUC | – | – | 42.6 | 285
3 | AAGAAACAUGAGGAUCACCCAUGUGAGGAUAUGAUGCGAAUUAUGUAUGUAGUAAGCAUCAGAAGGCACAAAGG | – | – | 127 | 203
4 | GGAUAGGACAGAGGAUAUACGUGCUAGAGAUACUAGCAAAAUUUCCUCACAUGAGGAUCACCCAUGUAGAAGGCUGUCCAAUCG | – | – | 13.8 | 429
5 | AAUAUAAGAGCUGGUAAAUAACUCACAUGAGGAUCACCCAUGUAGGAUAUCAGCACGAUAAGUGCUGAGAAGGACAUCCAGCUC | – | – | 15.4 | 16.2
6 | ACACAUGAGGAUCACCCAUGUACGCGCUGACAGGAGGUCUCACAGGAUAUAUGUGGUGAUGCUACAUAGAAGGGUGAUACCGCG | 233 | 49.5 | – | –
7 | AUAUUGUGAGGAUAUGAACUUAGUAUCGAAACAUACUAAGUUCAGAAGGCACAUGAGGAUCACCCAUGUUUCUC | – | – | 68.6 | 430
8 | GGUUAUUGCAAGGAUAUGCUUUUUUUUUAUUUUGCAGAAGGUGCAACAUGAGGAUCACCCAUGUUGGAGGGUUU | – | – | 21.7 | 31.9
9 | UCGUCGCUAGGAGGAUAUACAUGAUCUCACACAUGUACCGCUCACGCCACAUGAGGAUCACCCAUGUAGAAGGCCUAGAGAGGU | – | – | 26.5 | 56.4
10 | AUCAGCUCGUCAGGAUAUACGUCACUGCGUCAGCAGUGUGUUAAGAUCACAUGAGGAUCACCCAUGUAGAAGGGACGAGCUGAU | – | – | 6.7 | 27.9
11 | GAUCCUUCUGUUAGGAUAUGCUUUGGGCUUCCGCAGUAGAAGGAACAUGAGGAUCACCCAUGUCCGAUGCCGUC | – | – | 74.6 | 101
12 | ACGGUGGUCACAGGAUAUCCGGCACGCGUGCCCGGAGAAGGGUGACUCAGAACCACAUGAGGAUCACCCAUGUGCCUUGCCGUA | 186 | 37.1 | – | –
13 | GUGGUGCAUAUACGUGGAUGUACAUGAGGAUCACCCAUGUGAGAGGAUAUGCGGAUACUAGCUCAGCAGAAGGCUUACAAAUGA | – | – | 15.2 | 45.8
14 | UUAUCUAUGUAAGGAUAUCGAUGAUAUACGCAUCCGACAUGAGGAUCACCCAUGUUUUAUUUUGUCGAGAAGGUACAUUGUCGG | 61.1 | 53.5 | – | –
15 | ACAUGGUAUGUCAGGAUAUCUAACCGCAACGUUCUAGAGAAGGGACAUGAGGAUCACCCAUGUACGUUGUAAGA | – | – | 54.3 | 117
16 | UUAUUAUGUGUAGGAUAUGCAUAUCAUUAUUAUGCAGAAGGACAUGAGGAUCACCCAUGUAUAUUAUUAUUAUAUAUUAUAUAU | – | – | 15.3 | 16.6
17 | UGUGCUAUGUAGAAGGCAGAUCUGAUUCAGAUCUGAGGAUAUACAUGAGGAUCACCCAUGUUAUGCACCAGCACGAGAGUGCAU | – | – | 17.7 | 91.8
18 | GCUAUUGAUGUAGGAUAUGAUAUAGAAACUAUGUCAGAAGGACAUGAGGAUCACCCAUGUCAAUGGAUGGAGAGAAGAGAUGGC | – | – | 28 | 30.7
19 | UCUCACUCAGGAUAUGAUGCGCAUGACAUGAGGAUCACCCAUGUGUGCAUGCCCUUUGCUUCAGAAGGGAGUGAGA | – | – | 19 | 21.6
20 | ACCUGCCGUGGCACGGUAGUACCGGAGGAUAUCCGCGUCGGUCAUGACAUGAGGAUCACCCAUGUGGAGAAGGCUGGUUUGUCC | – | – | 11.9 | 24.8
21 | AGAAAGAAGCAAGGAUAUUGUAAGGUUAAUGUACAAGAAGGUGCUGUUUAUGUCUCUUAACAUGAGGAUCACCCAUGUAUUGGU | 52.6 | 44.1 | – | –
22 | CGGCGCUGUCGAGAGGAUAUGCGGUGAUGGACAUGAGGAUCACCCAUGUUAGCGAUAGCAUUACGGUAGAAGGCUCUAUAGUUGC | 362 | 93.2 | – | –
23 | AAUUAUUAUUGAGGAUAUCGUAUUGAAACAAUACGAGAAGGCGGGAUAAACAUGAGGAUCACCCAUGUGAGCCUGAUGCUUGUG | – | – | 18.1 | 16.5
24 | AAAAAACAUGAGGAUCACCCAUGUAAGGAUAUGCUAAAAAAAAAAAAAAAAAAAAAAUGCAGAAGGUACAAAAA | – | – | 63.6 | 78.2
25 | AAAAAGCGAGGAUAUACAUGAGGAUCACCCAUGUGAGAGAAAAAAAGGAGAAAAAAAAGUAGAAGGCGCAAAAA | – | – | 61.6 | 72.2
26 | GCUAUAGCGGAGGAUAUCCCGAAAAGAAGUUUAGGAGAAGGCCGCACAUGAGGAUCACCCAUGUGAGUCCGCAA | – | – | 22.7 | 119
27 | GCGAGCGUACUUGCAACAUGAGGAUCACCCAUGUUAACUGGACAGGAUAUGGUACCGUUUCGGUACCAGAAGGGUUCACUCAUG | 137 | 250 | – | –
28 | GUUACAUGAGGAUCACCCAUGUAUGUGUGGGAGUAAGUGUCUUAGGAUAUCUAUUAGUUAAAUUAAGAGAAGGAAGAUUGUUGU | 119 | 127 | – | –

Row | Sequence | apparent Kd [1] [nM] | apparent Kd [2] [nM] | apparent Kd [3] [nM] | apparent Kd [4] [nM]
29 | CGUGCGUAUGUGAGGAUAUGCUGGUCCUUGGAUCAGCAGAAGGCACAUGAGGAUCACCCAUGUGGUGUCGUACA | – | – | 273 | 20.1
30 | UCGGCCGCUGGGUUGUACGAUGACAGAAGGGCACACCGGGUGCCGCACAUGAGGAUCACCCAUGUGCAGGAUAUGUCAUCCUGA | – | – | 11.1 | 8.25
31 | ACAUGCGGAUGAGGAUAUUCAUUCAUGAGGAUAGAAGAAGGCAUACAUGAGGAUCACCCAUGUAUACGCAUGAGGAUCCCUUAU | – | – | 24.8 | 32.7
32 | UGAGCCUCGUGAGGAUAUACAUGAGGAUCACCCAUGUAAUAGGAUGAACGGAGGAAACUCCGAAUGUAGAAGGCACGAGGCUCA | – | – | 77.7 | 664
33 | GUGGUUGUCGUAGGAUAUGUAGGAUAUUCCUACAUGAGGAUCACCCAUGUUCGCAUGGAAGAAGGACAGAAGGACGAUGACCAC | 1250 | 10.2 | – | –
34 | AGUCGGGAAUACUCGAAUGGUUAGCAGGAUAUCGACAUGAGGAUCACCCAUGUUGGGUUGAAUGUCGAGAAGGGCUCGGAAUGA | – | – | 198 | 193
35 | GUGGUGUAGAUACAGGAUAUGUUGCUCGUAACAUGAGGAUCACCCAUGUAUCUAUGAGAUAAAAUGCAGAAGGGUGCACACCACU | 357 | 19.1 | – | –
36 | GACUUGCGCACAGGAUAUCCACGGAGCGGACGUGGAGAAGGGUGACAUGAGGAUCACCCAUGUACGUAAGUCUGGAUCACAUCC | 41.8 | 19.5 | – | –
37 | GGUUGGCGAGGAUAUACAUGAGGAUCACCCAUGUGGUCCUAAAAAAAAAUAAACCUUUGUAGAAGGCGCGGGUC | – | – | 258 | 290
38 | UGUUUGUGACAGAAGGGCAUUUACAUGAGGAUCACCCAUGUUCAUCAUUGCAGGAUAUGUAUUUCAUGAGGAUCACCUAUGCUC | 201 | 71.1 | – | –
39 | GGGUACAUCGGAGGAUAUCAUGUAAAUACAUGAGGAUCACCCAUGUCGAUGGAGACAUCGGAGAUUGAGAAGGCCGAUGGACCG | 163 | 8.74 | – | –
40 | AAUGAGACCGCAGGAUAUCCACAUGAGGAUCACCCAUGUUCUCAGAUCAGAAGCACGAUCUGCGAGGAGAAGGGCGACCUCAUA | 563 | 37.6 | – | –
41 | UUACAGCACGGGUAGGAUAUGUAGGGUGGUACAUGAGGAUCACCCAUGUAUCCACCCUUCGAACGGCAGAAGGGCCUGUCACUGC | 16.7 | 17 | – | –
42 | GAUCAACAUGAGGAUCACCCAUGUGAGGAUAUGUAUCAUAGAUCUUCGGAUCUAUGAUACAGAAGGCAUGUGAA | – | – | 76.1 | 101
43 | GCGCUUAUACAGAAGGCCAUAUACAUGAGGAUCACCCAUGUCGAAUCUUGGAGGAUAUGUUAUUAAUUACACGCAGAUGAGCGC | 15.8 | 6.19 | – | –
44 | GUUAACACAUGAGGAUAUGCUCGCAUUUCAAGAGCAGAAGGUAUGUCUAUAGACAUGAGGAUCACCCAUGUAUUUAUCAUUGAA | 274 | 52.6 | – | –
45 | UGUGUGUGGCAGGAUAUUCCGGUCGUUGGUCGGGAAGAAGGGUCUACAUGAGGAUCACCCAUGUGACCGGUUGG | – | – | 25.6 | 26.2
46 | GGAAUGUCGGGAGGAUAUCCAAAUGUAUACAUAGGAGAAGGCCCGCACAUGAGGAUCACCCAUGUAAUAACGCGUGGCAUCUAC | – | – | 81.3 | 169
47 | AUUAAACAUGAGGAUCACCCAUGUCAACAAAGUCGAGGAUAUGGGCAAAUAAAAUAAGAACCAGAAGGCGACUAAU | 22.8 | 16 | – | –
48 | AUGCUAUACGAAGGAUAUGGUUACAUGAGGAUCACCCAUGUAAUUCUUGUGAUCUUGUUUAAGUUCCAGAAGGUCGUAUAGCUA | – | – | 29.1 | 88.2
49 | UUUAUAAGAAAAUAAACGAAGUGGCCAGAAGGUGAAUGCCACAUGAGGAUCACCCAUGUUUCGAUCAAGGAUAUGGUUUCUCAC | 400 | 107 | – | –
50 | UACGUUAUACGCAACAUGAGGAUCACCCAUGUUAGCCGAUCACAGGAUAUGUUGGAGCCGGUCGGACAGAAGGGUGAGUUUGCU | 47.9 | 43.3 | – | –
51 | UACAGCUUGACAGGAUAUACAUCACUGCGAAAGCAGUGUAUCUUAAUAACAUGAGGAUCACCCAUGUAGAAGGGUCGAGCUGUA | – | – | 19.8 | 35.9
52 | UUUGGGUGGCUGGAGGAUAUUCGAGUGGUUACAUGAGGAUCACCCAUGUGUCGCGCGGUACACGAGGAGAAGGCUGGCGGCCGUU | 50.8 | 22.4 | – | –
53 | AGACGGAGCAGAGGAUAUACAUGAGGAUCACCCAUGUAAGAUCUCCAGGAAACUGGAGAUCAAAUGUAGAAGGCUGCUCCGUCA | – | – | 17.8 | 55.8
54 | AGUCAUGUCCGAGGAUAUGAUGCCGGUUUCUGCAAGCCAACGCGCCCGGCCUCAGAAGGCGGACAUGAGGAUCACCCAUGUAUC | – | – | 64.9 | 12.2
55 | UCAGUCAUGUAAGGAUAUGCAGCCGUUUCGGCUGCAGAAGGUACUAUAAUUACAUGAGGAUCACCCAUGUUAUAAAAUUUAUAU | 52.5 | 19.9 | – | –
